Results on 1 molecule are retold here after ChEMBL document CHEMBL4359903, “1,2,4-Oxadiazole derivatives targeting EGFR and c-Met degradation in TKI resistant NSCLC” (Eur J Med Chem, 2019).

Assay [1] concerns A549. As to the kind of experiment: Cell cycle arrest in human A549 cells assessed as increase in accumulation of cells at G2/M phase at 0.2 to 0.6 uM incubated for 48 hrs by propidium iodide based flow cytometry. The format is functional. The method, boiled down:
(§1)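 Cells plated at 3 × 10^5 per 6-cm dish and left overnight, then treated for 24 h and 48 h. Pellets fixed in 70% ethanol and stained with 40 µg/ml propidium iodide plus 20 µg/ml RNase A, 30 min on ice in the dark. DNA content read on a FACSCalibur flow cytometer.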

Assay [2] deals with Hepatocyte growth factor receptor (Homo sapiens) (UniProt P08581). As to the kind of experiment: Induction of c-MET degradation in human NCI-H1975 cells harbouring EGFR L858R/T790M double assessed as reduction in c-Met expression at 0.2 to 0.6 uM incubated for 48 hrs by Western blot analysis. The format is cell-based. A digest of the protocol:
(§2)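 After 48 h treatment, cells were scraped and lysed in 1% SDS, 50 mM Tris-HCl pH 8.0, 10 mM EDTA with protease and phosphatase inhibitors. Lysates sonicated, protein measured by BCA, equal amounts run on SDS-PAGE and blotted to nitrocellulose. Primary antibodies (EGFR, c-Met, S473-Akt, Akt, GAPDH) used at 1:1000 overnight at 4 °C, HRP secondaries at 1:5000, ECL detection.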

Assay [3] has as its system PC-9. As to the kind of experiment: Antiproliferative activity against human PC9 cells harbouring EGFR delE746-A750 mutant assessed as reduction in cell viability incubated for 72 hrs by MTT assay. The format is functional, cell-based. As to conditions: PC-9, 72 h.
A short description of assay [4]: Antiproliferative activity against human CL68 cells harbouring EGFR delE746-A750/T790M mutant assessed as reduction in cell viability incubated for 48 hrs by MTT assay. The format is functional, cell-based. A digest of the protocol: (§3)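 Cells seeded at 5000 per well in 10% FBS and left overnight, then exposed to agent or DMSO in 5% FBS for 48 h. MTT added for 1 h, dye dissolved in DMSO, absorbance read at 570 nm. Viability given as percent of vehicle control. At least three independent experiments, means ± SD.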

Assay [5] deals with Epidermal growth factor receptor (Homo sapiens), P00533 [L858R,T790M]. As to the kind of experiment: Induction of EGFR L858R/T790M double mutant degradation in human NCI-H1975 cells assessed as reduction in Akt phosphorylation at 0.2 to 0.6 uM incubated for 48 hrs by Western blot analysis. The format is cell-based. A digest of the protocol:
as §2

Assay [6] in a line: Antiproliferative activity against human CL68 cells harbouring EGFR delE746-A750/T790M mutant assessed as reduction in cell viability incubated for 72 hrs by MTT assay. It counts as functional, cell-based.
The subject of assay [7] is PC-9. Nature of the assay: Cell cycle arrest in human PC9 cells harbouring EGFR delE746-A750 […] assessed as increase in cells accumulation at G2/M phase at 0.4 to 0.8 uM incubated for 48 hrs by propidium iodide based flow cytometry. The format is functional. A digest of the protocol:
as §1

Assay [8] concerns NCI-H1975. Nature of the assay: Antitumor activity against human NCI-H1975 cells harbouring EGFR L858R/T790M double mutant xenografted in athymic Nude-Foxn1nu BALB/c mouse assessed as tumor growth inhibition at 150 mg/kg, po administered once daily via gavage for 20 days measured twice a week by caliper method relative to control. As to conditions: 480 h, read-out: TGI. It counts as functional. The method, boiled down: (§4)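 Female Balb/c nude mice, 5 weeks old, injected subcutaneously in the right flank with 10^6 H1975 cells in 0.1 ml. Randomized at about 50 mm3, n = 8 per group. Gavaged once daily for 20 days with vehicle (10% DMSO/0.1% Tween 80/0.5% methylcellulose in sterile water) or 50 or 150 mg/kg. Calipers, V = width² × length × 0.52; volume and body weight twice weekly; Student's t-test.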

In assay [9] the test system is NCI-H1975. As to the kind of experiment: Antitumor activity against human NCI-H1975 cells harbouring EGFR L858R/T790M double mutant xenografted in athymic Nude-Foxn1nu BALB/c mouse assessed as tumor growth inhibition at 50 mg/kg, po administered once daily via gavage for 20 days in presence of gefitinib measured twice a week by caliper method relative to control. To be noted: 480 h, read-out: TGI. The format is functional. A digest of the protocol: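 H1975 subcutaneous xenografts in female nude mice, randomized at about 50 mm3, n = 8 per group. Four arms gavaged once daily for 20 days: vehicle, gefitinib 50 mg/kg, test agent 50 mg/kg, or both at 50 mg/kg each. Tumor volume by calipers (width² × length × 0.52), measured twice weekly.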

Assay [10] deals with NCI-H1975. As to the kind of experiment: Antiproliferative activity against human NCI-H1975 cells harbouring EGFR L858R/T790M double mutant assessed as reduction in cell viability incubated for 48 hrs by MTT assay. It counts as functional, cell-based. As to conditions: NCI-H1975, 48 h. A digest of the protocol: as §3
The species entered for a further assay is Homo sapiens. Nature of the assay: Cell cycle arrest in human CL68 cells harbouring EGFR delE746-A750/T790M mutant assessed as increase in cells accumulation at G2/M phase at 0.4 to 0.8 uM incubated for 48 hrs by propidium iodide based flow cytometry. It counts as functional. The method, boiled down:
as §1

The subject of assay [11] is NCI-H1975. As to the kind of experiment: Antiproliferative activity against human NCI-H1975 cells harbouring EGFR L858R/T790M double mutant assessed as reduction in cell viability incubated for 72 hrs by MTT assay. To be noted: NCI-H1975, 72 h. The format is functional, cell-based.
The subject of assay [12] is NCI-H1975. Nature of the assay: Antitumor activity against human NCI-H1975 cells harbouring EGFR L858R/T790M double mutant xenografted in athymic Nude-Foxn1nu BALB/c mouse assessed as reduction in EGFR expression in tumor lysates administered once daily via oral gavage for 20 days measured on day 20 by Western blot analysis. It counts as functional. As to conditions: Neoplasm, Lysate. The method, boiled down: (§5)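 H1975 xenografts in nude mice gavaged daily for 20 days with vehicle, 50 or 150 mg/kg. At study end mice were killed by CO2, and tumor lysates from four representative tumors per group were immunoblotted for EGFR and c-Met. Band intensities quantified by densitometry.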

Assay [13] concerns Epidermal growth factor receptor (Homo sapiens), P00533 [UNDEFINED MUTATION]. Nature of the assay: Induction of EGFR E746-A750 deletion/T790M mutant degradation in human CL68 cells assessed as reduction in EGFR expression at 0.2 to 0.6 uM incubated for 48 hrs by Western blot analysis. The format is cell-based. A digest of the protocol:
as §2

For assay [14] the test system is unchanged. As to the kind of experiment: Induction of EGFR E746-A750 deletion mutant degradation in human PC9 cells assessed as reduction in EGFR expression at 0.2 to 0.6 uM incubated for 48 hrs by Western blot analysis. It counts as cell-based. The method, boiled down:
as §2

Assay [15] relates to NCI-H1975. Nature of the assay: Antitumor activity against human NCI-H1975 cells harbouring EGFR L858R/T790M double mutant xenografted in athymic Nude-Foxn1nu BALB/c mouse assessed as reduction in c-Met expression in tumor lysates administered once daily via oral gavage for 20 days measured on day 20 by Western blot analysis. The format is functional. To be noted: Neoplasm, Lysate. A digest of the protocol: as §5

The target in assay [16] is Epidermal growth factor receptor (Homo sapiens) (UniProt P00533). Nature of the assay: Inhibition of EGFR in wild type human A549 cells assessed as reduction in Akt phosphorylation at 0.2 to 0.6 uM incubated for 48 hrs by Western blot analysis. It counts as cell-based. The method, boiled down: as §2
For assay [17], the system named is Epidermal growth factor receptor (Homo sapiens), P00533 [L858R,T790M]. Nature of the assay: Induction of EGFR L858R/T790M double mutant degradation in human NCI-H1975 cells assessed as reduction in EGFR expression at 0.2 to 0.6 uM incubated for 48 hrs by Western blot analysis. It counts as cell-based. A digest of the protocol:
as §2

Assay [18] deals with A549. As to the kind of experiment: Antiproliferative activity against wild type human A549 cells assessed as reduction in cell viability incubated for 72 hrs by MTT assay. The format is functional, cell-based. To be noted: A549, 72 h.
The subject of assay [19] is NCI-H1975. Nature of the assay: Antitumor activity against human NCI-H1975 cells harbouring EGFR L858R/T790M double mutant xenografted in orally dosed athymic Nude-Foxn1nu BALB/c mouse assessed as tumor growth inhibition administered once daily via gavage for 20 days measured twice a week by caliper method. It counts as functional, organism-based. The method, boiled down: as §4

The structures appear in SMILES notation. Calls of active or inactive are those of the source. No cut-off for these calls is given here.

Chain of Hepatocyte growth factor receptor (Homo sapiens) (P08581 whole entry): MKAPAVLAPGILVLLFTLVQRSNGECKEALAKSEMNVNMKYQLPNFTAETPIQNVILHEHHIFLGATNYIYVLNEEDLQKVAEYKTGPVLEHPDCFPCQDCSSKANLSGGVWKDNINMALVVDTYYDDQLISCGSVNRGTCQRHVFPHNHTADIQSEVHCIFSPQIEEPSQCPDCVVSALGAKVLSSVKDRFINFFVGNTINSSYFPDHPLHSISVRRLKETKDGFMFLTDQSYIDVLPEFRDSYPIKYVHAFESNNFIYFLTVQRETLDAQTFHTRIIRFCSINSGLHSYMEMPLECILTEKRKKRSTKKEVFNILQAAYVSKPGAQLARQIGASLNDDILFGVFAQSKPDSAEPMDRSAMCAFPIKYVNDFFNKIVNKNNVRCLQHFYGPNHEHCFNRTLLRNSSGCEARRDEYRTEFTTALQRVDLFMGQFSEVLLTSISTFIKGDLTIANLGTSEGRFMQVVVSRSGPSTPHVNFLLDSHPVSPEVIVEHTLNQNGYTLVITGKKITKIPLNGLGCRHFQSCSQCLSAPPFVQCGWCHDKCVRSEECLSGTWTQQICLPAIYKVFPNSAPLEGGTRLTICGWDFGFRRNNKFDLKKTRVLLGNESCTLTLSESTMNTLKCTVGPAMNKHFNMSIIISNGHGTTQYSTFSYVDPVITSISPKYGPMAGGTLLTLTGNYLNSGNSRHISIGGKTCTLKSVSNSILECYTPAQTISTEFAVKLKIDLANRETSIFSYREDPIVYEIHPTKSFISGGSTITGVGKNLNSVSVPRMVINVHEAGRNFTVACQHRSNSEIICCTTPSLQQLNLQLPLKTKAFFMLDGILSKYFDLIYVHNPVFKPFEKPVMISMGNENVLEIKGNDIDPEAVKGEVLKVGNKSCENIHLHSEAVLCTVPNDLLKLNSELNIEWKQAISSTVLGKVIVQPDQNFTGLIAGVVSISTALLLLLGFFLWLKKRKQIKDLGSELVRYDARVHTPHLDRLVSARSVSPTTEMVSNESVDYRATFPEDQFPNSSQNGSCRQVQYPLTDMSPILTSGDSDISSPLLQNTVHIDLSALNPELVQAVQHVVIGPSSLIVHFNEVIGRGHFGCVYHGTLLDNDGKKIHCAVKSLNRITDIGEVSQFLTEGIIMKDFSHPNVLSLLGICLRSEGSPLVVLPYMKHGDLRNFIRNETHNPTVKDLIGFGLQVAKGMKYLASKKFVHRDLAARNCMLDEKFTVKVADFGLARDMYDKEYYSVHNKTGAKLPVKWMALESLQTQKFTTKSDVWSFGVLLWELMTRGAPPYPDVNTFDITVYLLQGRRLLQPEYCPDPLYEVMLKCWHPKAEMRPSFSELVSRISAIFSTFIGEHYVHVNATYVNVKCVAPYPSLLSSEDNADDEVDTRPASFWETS

For `O=C(Nc1cccc(-c2nc(-c3ccc(NC(=O)c4cccnc4)cc3Cl)no2)c1)Nc1ccc(NC(=O)C2CC2)c(C(F)(F)F)c1`, the result (in the assay on A549 [1]; in assay [2]; in [5]; in the assay on PC-9 [7]; in the assay filed under Homo sapiens; in assay [13]) was Active. For the same molecule, the outcome in [14], in assay [16] and in assay [17] was Active. Moreover, the 50% inhibitory concentration (IC50) turned out to be 500 nM in the assay with PC-9 [3]; 500 nM in [4]; 400 nM in assay [6]; 300 nM with NCI-H1975 [10]; 300 nM in the assay with NCI-H1975 [11]; 200 nM with A549 [18]. Further, in the assay with NCI-H1975 [8], the inhibition in vivo at 150 mg/kg is 60%. The inhibition in vivo at 50 mg/kg with NCI-H1975 [9] was 72%. For the same molecule, the Activity entry with NCI-H1975 [12] and in the assay with NCI-H1975 [15] was “Dose-dependent effect” each time. Besides, the TGI entry with NCI-H1975 [19] is “Dose-dependent effect”.
